Consider seven compounds from ChEMBL document CHEMBL4145524, “Chemoenzymatically synthesized GM3 analogues as potential therapeutic agents to recover nervous functionality after injury by inducing neurite outgrowth” (2018).

Calls of active or inactive are those of the source. No cut-off for these calls is given here.

The subject of test [1] is PC-12. Briefly: Induction of neuritogenesis in rat PC12 cells assessed as neurite bearing cells at 10 uM after 72 hrs by inverted microscopic analysis relative to control. The test is classed as functional. The method in brief:
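PC12 cells (ATCC; grown in DMEM, 10% heat-inactivated horse serum, 5% FBS, 37 °C, 5% CO2) seeded at 2×10^4/well on poly-L-lysine, attached 24 h, then 24 h in low-serum DMEM (1% horse serum, 0.5% FBS). Compound at 10 μM for 72 h, no NGF. Score cells with at least one neurite ≥2× cell-body diameter, ≥200 cells/sample; mean ± S.D., ≥3 repeats.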

The test system of test [2] is PC-12. As to the kind of experiment: Induction of neuritogenesis in NGF-induced rat PC12 cells assessed as neurite bearing cells at 10 uM cotreated with 25 ng/ml NGF after 72 hrs by inverted microscopic analysis relative to control. The test is classed as functional. Summed up: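 PC12 cells plated on poly-L-lysine-coated wells at 2×10^4/well, switched to DMEM with 1% horse serum and 0.5% FBS for 24 h, then given compound together with NGF 25 ng/ml for 72 h. Inverted microscopy. Percentage of cells bearing at least one neurite twice the cell-body diameter, over ≥200 cells per sample; mean ± S.D., at least three experiments.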

Turning to `CCCCCCCCCCCCC/C=C/[C@@H](O)[C@H](CO[C@@H]1O[C@H](CO)[C@@H](O[C@@H]2O[C@H](CO)[C@H](O)[C@H](O[C@]3(C(=O)O)C[C@H](O)[C@@H](NC(=O)CCl)[C@H]([C@@H](O)[C@H](O)CO)O3)[C@H]2O)[C@H](O)[C@H]1O)NC(=O)CCCCCCCCCCCCCCCCC`, in the test on PC-12 [1], the Activity was 8%. Also, in the test with PC-12 [2], the result was inactive.
Regarding `CCCCCCCCCCCCC/C=C/[C@@H](O)[C@@H](N)CO[C@@H]1O[C@H](CO[C@]2(C(=O)O)C[C@H](O)[C@@H](NC(C)=O)[C@H]([C@@H](O)[C@H](O)CO)O2)[C@H](O)[C@H](O)[C@H]1O`, in the test with PC-12 [1], the Activity was 9%. Besides, in the test on PC-12 [2], the result was inactive.
Taken in the same sequence, the figures for `CCCCCCCCCCCCC/C=C/[C@@H](O)[C@@H](N)CO[C@@H]1O[C@H](CO[C@]2(C(=O)O)C[C@H](O)[C@@H](NC(C)=O)[C@H]([C@@H](O)[C@H](O)CO)O2)[C@@H](O)[C@H](O)[C@H]1O` were 26% and more than 30%.
In the same order, the values of `CCCCCCCCCCCCC/C=C/[C@@H](O)[C@H](CO[C@@H]1O[C@H](CO[C@]2(C(=O)O)C[C@H](O)[C@@H](NC(C)=O)[C@H]([C@@H](O)[C@H](O)CO)O2)[C@H](O)[C@H](O)[C@H]1O)NC(=O)CCCCCCCCCCCCCCCCC` are “inactive” and “inactive”.
Taken in the same sequence, the figures for `CCCCCCCCCCCCC/C=C/[C@@H](O)[C@@H](N)CO[C@@H]1O[C@H](CO)[C@H](O)[C@H](O[C@]2(C(=O)O)C[C@H](O)[C@@H](NC(C)=O)[C@H]([C@@H](O)[C@H](O)CO)O2)[C@H]1O` were 6% and “Active”.
As for `CCCCCCCCCCCCC/C=C/[C@@H](O)[C@H](CO[C@@H]1O[C@H](CO[C@]2(C(=O)O)C[C@H](O)[C@@H](NC(C)=O)[C@H]([C@@H](O)[C@H](O)CO)O2)[C@@H](O)[C@H](O)[C@H]1O)NC(=O)CCCCCCCCCCCCCCCCC`, the outcome in the test with PC-12 [1] and with PC-12 [2] was inactive.
For the compound `CCCCCCCCCCCCC/C=C/[C@@H](O)[C@H](CO[C@@H]1O[C@H](CO)[C@H](O)[C@H](O[C@]2(C(=O)O)C[C@H](O)[C@@H](NC(C)=O)[C@H]([C@@H](O)[C@H](O)CO)O2)[C@H]1O)NC(=O)CCCCCCCCCCCCCCCCC`, the outcome in the test on PC-12 [1] and in the test with PC-12 [2] was inactive.
